Reference: ChEMBL document CHEMBL1123663, “Double-headed haptens with pyrocatechol (poison ivy like) and methylene lactone functional groups: a search for skin-tolerance inducers” (1987)

What was measured:
Type in all cases: functional
Cavia porcellus [1] = organism: Cavia porcellus; assay: Open epicutaneous test for sensitization as average skin reaction in presence of bihapten 1 as sensitizer on guinea pigs; Value indicates number of animals
Procedure, shortened: (§1)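 Female Himalayan spotted guinea pigs (300–500 g) sensitized with three intradermal nuchal injections (0.1 mL) on alternate days of the hapten (2.5% w/v) emulsified 1:1 in Freund's complete adjuvant/saline. Elicitation by open epicutaneous test with the hapten at 2% w/v in 4:1 acetone/olive oil. Eight animals per group, with FCA-treated controls. Average skin reaction is the sum of test scores divided by the number of animals tested.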

Cavia porcellus [2] = organism: Cavia porcellus; assay: Open epicutaneous test for sensitization as average skin reaction in presence of lactone 8 (pretreated with bihapten 1) as sensitizer on guinea pigs; Value indicates number of animals; procedure, shortened: as §1
Cavia porcellus [3] = organism: Cavia porcellus; assay: Open epicutaneous test for sensitization as average skin reaction in presence of lactone 8 as sensitizer on guinea pigs; Value indicates number of animals; procedure, shortened: as §1
Cavia porcellus [4] = organism: Cavia porcellus; assay: Open epicutaneous test for sensitization in presence of bihapten 1 as sensitizer on guinea pigs as number of positive animals responded; procedure, shortened: as §1
Cavia porcellus [5] = organism: Cavia porcellus; assay: Open epicutaneous test for sensitization in presence of lactone 8 (pretreated with bihapten 1) as sensitizer on guinea pigs as number of positive animals responded; procedure, shortened: as §1
Cavia porcellus [6] = organism: Cavia porcellus; assay: Open epicutaneous test for sensitization in presence of lactone 8 as sensitizer on guinea pigs as number of positive animals responded; procedure, shortened: as §1
Cavia porcellus [7] = organism: Cavia porcellus; assay: Open epicutaneous test for sensitization in presence of bihapten 1 as sensitizer on guinea pigs with skin intensity test scale (definite erythema covering the whole test area); Value indicates number of animals; procedure, shortened: as §1
Cavia porcellus [8] = organism: Cavia porcellus; assay: Open epicutaneous test for sensitization in presence of bihapten 1 as sensitizer on guinea pigs with skin intensity test scale (erythema plus swelling going well beyond the); Value indicates number of animals; procedure, shortened: as §1
Cavia porcellus [9] = organism: Cavia porcellus; assay: Open epicutaneous test for sensitization in presence of bihapten 1 as sensitizer on guinea pigs with skin intensity test scale (slight erythema not covering the whole test area); Value indicates number of animals; procedure, shortened: as §1
Cavia porcellus [10] = organism: Cavia porcellus; assay: Open epicutaneous test for sensitization in presence of lactone 8 (pretreated with bihapten 1)as sensitizer on guinea pigs with skin intensity test scale (definite erythema covering the whole test area); Value indicates number of animals; procedure, shortened: as §1
Cavia porcellus [11] = organism: Cavia porcellus; assay: Open epicutaneous test for sensitization in presence of lactone 8 (pretreated with bihapten 1)as sensitizer on guinea pigs with skin intensity test scale (erythema plus swelling going well beyond); Value indicates number of animals; procedure, shortened: as §1
Cavia porcellus [12] = organism: Cavia porcellus; assay: Open epicutaneous test for sensitization in presence of lactone 8 (pretreated with bihapten 1)as sensitizer on guinea pigs with skin intensity test scale (erythema plus swelling of the test area); procedure, shortened: as §1
Cavia porcellus [13] = organism: Cavia porcellus; assay: Open epicutaneous test for sensitization in presence of lactone 8 (pretreated with bihapten 1)as sensitizer on guinea pigs with skin intensity test scale (no reaction); Value indicates number of animals; procedure, shortened: as §1
Cavia porcellus [14] = organism: Cavia porcellus; assay: Open epicutaneous test for sensitization in presence of lactone 8 as sensitizer on guinea pigs with skin intensity test scale (definite erythema covering the whole test area); Value indicates number of animals; procedure, shortened: as §1
Cavia porcellus [15] = organism: Cavia porcellus; assay: Open epicutaneous test for sensitization in presence of lactone 8 as sensitizer on guinea pigs with skin intensity test scale (erythema plus swelling going well beyond); Value indicates number of animals; procedure, shortened: as §1
Cavia porcellus [16] = organism: Cavia porcellus; assay: Open epicutaneous test for sensitization in presence of lactone 8 as sensitizer on guinea pigs with skin intensity test scale (erythema plus swelling of the test area); Value indicates number of animals; procedure, shortened: as §1
Cavia porcellus [17] = organism: Cavia porcellus; assay: Open epicutaneous test for sensitization in presence of lactone 8 as sensitizer on guinea pigs with skin intensity test scale (slight erythema not covering the whole test area); Value indicates number of animals; procedure, shortened: as §1
Cavia porcellus [18] = organism: Cavia porcellus; assay: Open epicutaneous test for sensitization in presence of lactone 8 as sensitizer on guinea pigs with skin intensity test scale (no reaction); Value indicates number of animals; procedure, shortened: as §1
Cavia porcellus [19] = organism: Cavia porcellus; assay: Open epicutaneous test for sensitization in presence of bihapten 1 as sensitizer on guinea pigs with skin intensity test scale (erythema plus swelling of the test area); Value indicates number of animals; procedure, shortened: as §1
Cavia porcellus [20] = organism: Cavia porcellus; assay: Open epicutaneous test for sensitization in presence of bihapten 1 as sensitizer on guinea pigs with skin intensity test scale (no reaction); Value indicates number of animals; procedure, shortened: as §1
Cavia porcellus [21] = organism: Cavia porcellus; assay: Open cutaneous test for sensitization in presence of lactone 8 (pretreated with bihapten 1)as sensitizer on guinea pigs with skin intensity test scale (slight erythema not covering the whole test area); Value indicates number of animals; procedure, shortened: as §1
Cavia porcellus [22] = organism: Cavia porcellus; assay: Open epicutaneous test for sensitization in presence of lactone 8 (pretreated with bihapten 1) as sensitizer on guinea pigs with skin intensity test scale (definite erythema covering the whole test area); Value indicates number of animals; procedure, shortened: as §1
Cavia porcellus [23] = organism: Cavia porcellus; assay: Open epicutaneous test for sensitization in presence of lactone 8 (pretreated with bihapten 1) as sensitizer on guinea pigs with skin intensity test scale (erythema plus swelling going well beyond); Value indicates number of animals; procedure, shortened: as §1
Cavia porcellus [24] = organism: Cavia porcellus; assay: Open epicutaneous test for sensitization in presence of bihapten 1 as sensitizer on guinea pigs with skin intensity test scale (erythema plus swelling going well beyond); Value indicates number of animals; procedure, shortened: as §1
Cavia porcellus [25] = organism: Cavia porcellus; assay: Open epicutaneous test for sensitization in presence of lactone 8 (pretreated with bihapten 1) as sensitizer on guinea pigs with skin intensity test scale (erythema plus swelling of the test area); Value indicates number of animals; procedure, shortened: as §1
Cavia porcellus [26] = organism: Cavia porcellus; assay: Open epicutaneous test for sensitization in presence of lactone 8 (pretreated with bihapten 1) as sensitizer on guinea pigs with skin intensity test scale (no reaction); Value indicates number of animals; procedure, shortened: as §1
Cavia porcellus [27] = organism: Cavia porcellus; assay: Open epicutaneous test for sensitization in presence of lactone 8 (pretreated with bihapten 1) as sensitizer on guinea pigs with skin intensity test scale (slight erythema not covering the whole test area); Value indicates number of animals; procedure, shortened: as §1
Cavia porcellus [28] = organism: Cavia porcellus; assay: Open cutaneous test for sensitization in presence of lactone 8 as sensitizer on guinea pigs with skin intensity test scale (definite erythema covering the whole test area); Value indicates number of animals; procedure, shortened: as §1
Cavia porcellus [29] = organism: Cavia porcellus; assay: Open cutaneous test for sensitization in presence of lactone 8 as sensitizer on guinea pigs with skin intensity test scale (erythema plus swelling going well beyond); Value indicates number of animals; procedure, shortened: as §1
Cavia porcellus [30] = organism: Cavia porcellus; assay: Open cutaneous test for sensitization in presence of lactone 8 as sensitizer on guinea pigs with skin intensity test scale (erythema plus swelling of the test area); Value indicates number of animals; procedure, shortened: as §1
Cavia porcellus [31] = organism: Cavia porcellus; assay: Open cutaneous test for sensitization in presence of lactone 8 as sensitizer on guinea pigs with skin intensity test scale (no reaction); Value indicates number of animals; procedure, shortened: as §1
Cavia porcellus [32] = organism: Cavia porcellus; assay: Open cutaneous test for sensitization in presence of lactone 8 as sensitizer on guinea pigs with skin intensity test scale (slight erythema not covering the whole test area); Value indicates number of animals; procedure, shortened: as §1

C=C1CC(CCCCCCCCCc2cccc(O)c2O)OC1=O (configuration not stated)
Average for skin reaction (Cavia porcellus [1]): 1
Average for skin reaction (Cavia porcellus [2]): 1
Average for skin reaction (Cavia porcellus [3]): 1.6
No. of positive animals (Cavia porcellus [4]): 8
No. of positive animals (Cavia porcellus [5]): 8
No. of positive animals (Cavia porcellus [6]): 8
Skin reaction (Cavia porcellus [7]): 8
Skin reaction (Cavia porcellus [8]): 0
Skin reaction (Cavia porcellus [9]): 0
Skin reaction (Cavia porcellus [10]): 8
Skin reaction (Cavia porcellus [11]): 0
Skin reaction (Cavia porcellus [12]): 0
Skin reaction (Cavia porcellus [13]): 0
Skin reaction (Cavia porcellus [14]): 3
Skin reaction (Cavia porcellus [15]): 0
Skin reaction (Cavia porcellus [16]): 5
Skin reaction (Cavia porcellus [17]): 0
Skin reaction (Cavia porcellus [18]): 0
Skin reaction (Cavia porcellus [19]): 0
Skin reaction (Cavia porcellus [20]): 0
Skin reaction (Cavia porcellus [21]): 0

C=C1CC(CCCCCCCCCc2cccc(OC)c2OC)OC1=O (configuration not stated)
Average for skin reaction (Cavia porcellus [1]): 0
Average for skin reaction (Cavia porcellus [2]): 0.6
Average for skin reaction (Cavia porcellus [3]): 3
No. of positive animals (Cavia porcellus [4]): 0
No. of positive animals (Cavia porcellus [5]): 8
No. of positive animals (Cavia porcellus [6]): 8
Skin reaction (Cavia porcellus [7]): 0
Skin reaction (Cavia porcellus [9]): 0
Skin reaction (Cavia porcellus [22]): 2
Skin reaction (Cavia porcellus [23]): 0
Skin reaction (Cavia porcellus [24]): 0
Skin reaction (Cavia porcellus [25]): 0
Skin reaction (Cavia porcellus [26]): 0
Skin reaction (Cavia porcellus [27]): 6
Skin reaction (Cavia porcellus [19]): 0
Skin reaction (Cavia porcellus [20]): 0
Skin reaction (Cavia porcellus [28]): 0
Skin reaction (Cavia porcellus [29]): 8
Skin reaction (Cavia porcellus [30]): 0
Skin reaction (Cavia porcellus [31]): 0
Skin reaction (Cavia porcellus [32]): 0
